Measured values published in ChEMBL document CHEMBL4613238, “Synthesis and biological activity of thieno[3,2-d]pyrimidines as potent JAK3 inhibitors for the treatment of idiopathic pulmonary fibrosis” (Bioorg Med Chem, 2020).
Calls of active or inactive are those of the source. The calls are words filed in the database; no cut-off is given here.

Tests used:
[1] = target: T1, Tyrosine-protein kinase JAK3 (Homo sapiens, UniProt P52333); assay: Inhibition of recombinant human N-terminal GST-tagged JAK3 (781 to end residues) expressed in baculovirus infected Sf9 cells using poly (Glu,Tyr) 4:1 as substrate incubated for 60 mins in presence of ATP by ADP-Glo kinase assay
T1 sequence (P52333 whole entry): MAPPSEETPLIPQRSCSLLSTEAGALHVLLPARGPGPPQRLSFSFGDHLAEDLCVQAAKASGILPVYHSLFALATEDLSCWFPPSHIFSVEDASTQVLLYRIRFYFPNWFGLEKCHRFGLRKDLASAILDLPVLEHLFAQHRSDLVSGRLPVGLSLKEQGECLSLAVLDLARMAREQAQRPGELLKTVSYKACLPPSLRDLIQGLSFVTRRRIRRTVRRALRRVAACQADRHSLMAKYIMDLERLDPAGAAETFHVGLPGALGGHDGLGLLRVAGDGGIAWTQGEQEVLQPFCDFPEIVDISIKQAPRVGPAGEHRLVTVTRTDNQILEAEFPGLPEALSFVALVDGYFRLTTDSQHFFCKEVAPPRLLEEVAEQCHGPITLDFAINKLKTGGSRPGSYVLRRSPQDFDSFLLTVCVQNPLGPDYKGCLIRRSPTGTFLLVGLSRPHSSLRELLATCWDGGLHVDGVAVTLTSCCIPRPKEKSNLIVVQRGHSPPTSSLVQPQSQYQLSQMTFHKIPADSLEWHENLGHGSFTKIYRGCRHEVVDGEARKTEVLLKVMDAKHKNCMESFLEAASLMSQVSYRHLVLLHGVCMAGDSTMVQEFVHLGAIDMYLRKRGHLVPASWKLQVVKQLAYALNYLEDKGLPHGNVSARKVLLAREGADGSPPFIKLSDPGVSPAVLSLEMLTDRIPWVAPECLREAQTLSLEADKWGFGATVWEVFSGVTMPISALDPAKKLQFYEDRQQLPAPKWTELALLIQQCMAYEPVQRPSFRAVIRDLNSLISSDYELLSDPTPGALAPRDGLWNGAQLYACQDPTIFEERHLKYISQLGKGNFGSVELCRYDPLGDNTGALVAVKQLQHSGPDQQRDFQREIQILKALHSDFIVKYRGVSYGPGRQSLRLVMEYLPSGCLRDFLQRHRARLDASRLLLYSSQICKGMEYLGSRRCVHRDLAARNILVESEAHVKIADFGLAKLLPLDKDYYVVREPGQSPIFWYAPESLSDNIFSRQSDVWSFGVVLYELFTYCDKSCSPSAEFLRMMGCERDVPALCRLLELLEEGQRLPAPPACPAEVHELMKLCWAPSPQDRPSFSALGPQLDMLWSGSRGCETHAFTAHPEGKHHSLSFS
How it was run: (§1)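 ADP-Glo luminescent assay run at compound concentrations of 0.1, 1, 10, 100 and 1000 nM. The kinase reaction ran in 1× kinase buffer for 60 min at room temperature. ADP-Glo reagent was then added to stop the reaction and deplete ATP (40 min, RT), followed by detection reagent (30 min, RT) and a luminescence read. IC50s came from curve fitting; means of three experiments.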

[2] = target: Tyrosine-protein kinase BTK (Homo sapiens, UniProt Q06187); assay: Inhibition of BTK (unknown origin) by ADP-Glo kinase assay; how it was run: as §1
[3] = Cytotoxicity against human NHBE cells assessed as reduction in cell viability by CCK8 assay; type: cell-based
How it was run: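 Human bronchial epithelial (HBE) cells were tested for growth inhibition by CCK-8 assay. IC50 values are means of three separate experiments.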

Mus musculus [4] = assay: Antifibrotic activity against bleomycin-induced pulmonary fibrosis C57BL/6J mouse model assessed as reduction in alveolar septal swelling at 120 mg/kg, po administered via gavage qd for 14 days at 3 days post bleomycin challenge by hematoxylin and eosin staining based light microscopic analysis; type: functional, organism-based
How it was run: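 Intratracheal bleomycin (33 μg) was given to female C57BL/6J mice. Oral gavage started 3 days later and continued once daily for 14 days, with 1.4% DMSO saline as vehicle; n=8. Lungs were formalin-fixed for 24 h and paraffin-embedded. 5 μm sections were H&E-stained and examined by light microscopy at 200×.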

Mus musculus [5] = assay: Antifibrotic activity against bleomycin-induced pulmonary fibrosis C57BL/6J mouse model assessed as reduction in lung coefficient at 120 mg/kg, po administered via gavage qd for 14 days at 3 days post bleomycin challenge; type: functional, organism-based
How it was run: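 Bleomycin was given intratracheally (33 μg) to female C57BL/6J mice, 5‒6 weeks old. Daily oral gavage followed for 14 days from day 3, with 1.4% DMSO saline vehicle; n=8 per group. Fresh lungs were weighed and lung index was calculated as lung weight/body weight × 100.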

Mus musculus [6] = assay: Antifibrotic activity against bleomycin-induced pulmonary fibrosis C57BL/6J mouse model assessed as reduction in oxidative stress by measuring reduction in MDA level in plasma at 120 mg/kg, po administered via gavage qd for 14 days at 3 days post bleomycin challenge; type: functional, organism-based
How it was run: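 After 33 μg intratracheal bleomycin, female C57BL/6J mice were gavaged once daily for 14 days from day 3 (vehicle saline, 1.4% DMSO; n=8). MDA was measured in heparinized plasma with a kit by absorbance at 532 nm; mean ± SEM.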

Mus musculus [7] = assay: Antifibrotic activity against bleomycin-induced pulmonary fibrosis C57BL/6J mouse model assessed as reduction in IL6 expression in plasma at 120 mg/kg, po administered via gavage qd for 14 days at 3 days post bleomycin challenge by FACSCalibur flow cytometry; type: functional, organism-based
How it was run: (§2)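 Female C57BL/6J mice (5‒6 weeks, 20‒25 g) were given 33 μg bleomycin intratracheally in saline under isoflurane. From day 3 they received oral gavage once daily for 14 days, with saline containing 1.4% DMSO as vehicle; n=8 per group. Vena cava blood was heparinized and spun at 3000 rpm for 10 min, and plasma was stored at −20 °C. IL-6, IL-17A and TNF-α were measured by flow cytometry; mean ± SEM.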

Mus musculus [8] = assay: Antifibrotic activity against bleomycin-induced pulmonary fibrosis C57BL/6J mouse model assessed as reduction in IL17A expression in plasma at 120 mg/kg, po administered via gavage qd for 14 days at 3 days post bleomycin challenge by FACSCalibur flow cytometry; type: functional, organism-based; how it was run: as §2
Mus musculus [9] = assay: Antifibrotic activity against bleomycin-induced pulmonary fibrosis C57BL/6J mouse model assessed as reduction in TNF-alpha expression in plasma at 120 mg/kg, po administered via gavage qd for 14 days at 3 days post bleomycin challenge by FACSCalibur flow cytometry; type: functional, organism-based; how it was run: as §2

Sequence of Tyrosine-protein kinase BTK (Q06187 whole entry): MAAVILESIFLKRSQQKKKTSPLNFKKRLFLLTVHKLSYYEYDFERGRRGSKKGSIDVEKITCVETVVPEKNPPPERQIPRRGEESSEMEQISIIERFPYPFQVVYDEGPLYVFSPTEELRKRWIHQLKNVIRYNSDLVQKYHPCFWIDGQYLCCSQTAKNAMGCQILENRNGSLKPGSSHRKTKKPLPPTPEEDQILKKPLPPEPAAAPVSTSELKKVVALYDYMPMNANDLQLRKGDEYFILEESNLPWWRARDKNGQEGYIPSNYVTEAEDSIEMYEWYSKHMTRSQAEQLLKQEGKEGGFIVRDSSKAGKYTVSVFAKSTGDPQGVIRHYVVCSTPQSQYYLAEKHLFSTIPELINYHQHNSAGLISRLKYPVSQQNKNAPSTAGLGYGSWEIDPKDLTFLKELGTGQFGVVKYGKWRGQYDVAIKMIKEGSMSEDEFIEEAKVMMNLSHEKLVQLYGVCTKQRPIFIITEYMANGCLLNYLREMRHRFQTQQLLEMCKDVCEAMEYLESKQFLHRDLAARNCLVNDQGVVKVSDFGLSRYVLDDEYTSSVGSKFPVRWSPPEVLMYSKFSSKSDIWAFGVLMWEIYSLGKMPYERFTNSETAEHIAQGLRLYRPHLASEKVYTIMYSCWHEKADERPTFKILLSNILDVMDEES

IC50 [1]	IC50 [2]	Compound	IC50 [3]	Activity (Mus musculus [4])	Activity (Mus musculus [5])	Activity (Mus musculus [6])	Activity (Mus musculus [7])	Activity (Mus musculus [8])	Activity (Mus musculus [9])
85.3 nM	> 100 nM	C=CC(=O)Nc1cccc(Oc2nc(Nc3ccc(CN4CCOCC4)cc3)nc3ccsc23)c1	12800 nM	–	–	–	–	–	–
66.5 nM	–	C=CC(=O)Nc1cccc(Nc2nc(Nc3ccc(OCCOC)cc3)ncc2F)c1 [SPEBRUTINIB]	–	–	–	–	–	–	–
46 nM	> 100 nM	C=CC(=O)Nc1cccc(Oc2nc(Nc3ccc(SCCCN4CCOCC4)cc3)nc3ccsc23)c1	> 40000 nM	–	–	–	–	–	–

Second part, the molecule before the results:

Compound	IC50 [1]	IC50 [2]	IC50 [3]	Activity (Mus musculus [4])	Activity (Mus musculus [5])	Activity (Mus musculus [6])	Activity (Mus musculus [7])	Activity (Mus musculus [8])	Activity (Mus musculus [9])
Cc1ccc(=O)n(-c2ccccc2)c1	–	–	–	Active	Active	Active	Active	Active	Active
C=CC(=O)Nc1cccc(Oc2nc(Nc3ccc(OCCCN4CCOCC4)cc3)nc3ccsc23)c1	89.2 nM	> 100 nM	> 40000 nM	–	–	–	–	–	–
